Laboratory results as given in ChEMBL document CHEMBL1125502, “Structural requirements for neuropeptide Y18-36-evoked hypotension: a systematic study” (1992).
Where a SMILES comes first, the peptide text is derived from it.

Assays:
[1] = system: Rattus norvegicus; test: Change in mean arterial pressure measured 5 min after intra arterial administration at 0.4 mg/kg to male rats.; assay type: functional, Artery; parameters: unit not given here
Summary of the method: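 Conscious, freely moving male Sprague-Dawley rats (240–280 g) with arterial catheters; peptide in saline given IA as a 100-µL bolus (100 µg). MAP recorded by pressure transducer, calculated as [[…] + diastolic]. Baseline set by saline vehicle injection before dosing; change read 5 min post-dose relative to pre-dose control. Mean ± SEM, n ≥ 3.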

[2] = system: Rattus norvegicus; test: Plasma histamine level of the peptide after intra arterial administration at time 5 min in rats; assay type: functional, organism-based
[3] = system: Rattus norvegicus; test: Plasma histamine level of the peptide after intra arterial administration at time 0 min in rats; assay type: functional, organism-based

Structure (SMILES) | Delta MAP [1] | Plasma histamine [2] [ng/mL] | Plasma histamine [3] [ng/mL]
CC[C@H](C)[C@H](NC(=O)[C@H](Cc1ccc(O)cc1)NC(=O)[C@H](Cc1c[nH]cn1)NC(=O)[C@H](CCCN=C(N)N)NC(=O)[C@H](CC(C)C)NC(=O)[C@H](C)NC(=O)[C@H](CO)NC(=O)[C@H](Cc1ccc(O)cc1)NC(=O)[C@H](Cc1ccc(O)cc1)NC(=O)[C@H](CCCN=C(N)N)NC(=O)[C@H](C)N)C(=O)N[C@@H](CC(N)=O)C(=O)N[C@@H](CC(C)C)C(=O)N[C@H](C(=O)N[C@H](C(N)=O)[C@@H](C)O)[C@@H](C)CC (H-ARYYSALRHYINLIT-NH2) | 0 | – | –
CC(C)C[C@H](NC(=O)[C@H](C)NC(=O)[C@H](CO)NC(=O)[C@H](Cc1ccc(O)cc1)NC(=O)[C@H](Cc1ccc(O)cc1)NC(=O)[C@H](CCCN=C(N)N)NC(=O)[C@H](C)N)C(N)=O (H-ARYYSAL-NH2) | 3.33 | – | –
CC[C@H](C)[C@H](NC(=O)[C@H](Cc1ccccc1)NC(=O)[C@H](Cc1c[nH]cn1)NC(=O)[C@H](CCCN=C(N)N)NC(=O)[C@H](CC(C)C)NC(=O)[C@H](C)NC(=O)[C@H](CO)NC(=O)[C@H](Cc1ccc(O)cc1)NC(=O)[C@H](Cc1ccccc1)NC(=O)[C@H](CCCN=C(N)N)NC(=O)[C@H](C)N)C(=O)N[C@@H](CC(N)=O)C(=O)N[C@@H](CC(C)C)C(=O)N[C@H](C(=O)N[C@H](C(=O)N[C@@H](CCCN=C(N)N)C(=O)N[C@@H](CCC(N)=O)C(=O)N[C@@H](CCCN=C(N)N)C(=O)N[C@@H](Cc1ccccc1)C(N)=O)[C@@H](C)O)[C@@H](C)CC (H-ARFYSALRHFINLITRQRF-NH2) | 3 | – | –
CC(C)C[C@H](NC(=O)[C@H](C)NC(=O)[C@H](CO)NC(=O)[C@H](Cc1ccc(O)cc1)NC(=O)[C@H](Cc1ccc(O)cc1)NC(=O)[C@H](CCCN=C(N)N)NC(=O)[C@H](C)N)C(=O)N[C@@H](CCCN=C(N)N)C(=O)N[C@@H](Cc1c[nH]cn1)C(=O)N[C@@H](Cc1ccc(O)cc1)C(N)=O (H-ARYYSALRHY-NH2) | -12 | – | –
CC[C@H](C)[C@H](NC(=O)[C@H](Cc1ccc(O)cc1)NC(=O)[C@H](Cc1c[nH]cn1)NC(=O)[C@H](CCCN=C(N)N)NC(=O)[C@H](CC(C)C)NC(=O)[C@H](C)NC(=O)[C@H](CO)NC(=O)[C@H](Cc1ccc(O)cc1)NC(=O)[C@H](Cc1ccc(O)cc1)NC(=O)[C@H](CCCN=C(N)N)NC(=O)[C@H](C)N)C(=O)N[C@@H](CC(N)=O)C(=O)N[C@@H](CC(C)C)C(=O)N[C@H](C(=O)N[C@H](C(=O)N[C@@H](CCCN=C(N)N)C(=O)N[C@@H](CCC(N)=O)C(=O)N[C@@H](CCCN=C(N)N)C(=O)N[C@@H](Cc1ccc(O)cc1)C(=O)O)[C@@H](C)O)[C@@H](C)CC | -4.75 | – | –
CC[C@H](C)[C@H](NC(=O)[C@H](Cc1ccc(O)cc1)NC(=O)[C@H](Cc1c[nH]cn1)NC(=O)[C@H](CCCN=C(N)N)NC(=O)[C@H](CC(C)C)NC(=O)[C@H](C)NC(=O)[C@H](CO)NC(=O)[C@H](Cc1ccc(O)cc1)NC(=O)[C@H](Cc1ccc(O)cc1)NC(=O)[C@H](CCCN=C(N)N)NC(=O)[C@H](C)N)C(=O)N[C@@H](CC(N)=O)C(=O)N[C@@H](CC(C)C)C(=O)N[C@H](C(=O)N[C@H](C(=O)N[C@@H](CCCN=C(N)N)C(=O)N[C@@H](CCC(N)=O)C(=O)N[C@@H](CCCN=C(N)N)C(=O)N[C@@H](Cc1ccc(O)cc1)C(=O)N[C@@H](Cc1ccc(O)cc1)C(=O)O)[C@@H](C)O)[C@@H](C)CC | -8.35 | – | –
CC[C@H](C)[C@H](NC(=O)[C@H](Cc1ccccc1)NC(=O)[C@H](Cc1c[nH]cn1)NC(=O)[C@H](CCCN=C(N)N)NC(=O)[C@H](CC(C)C)NC(=O)[C@H](C)NC(=O)[C@H](CO)NC(=O)[C@H](Cc1ccc(O)cc1)NC(=O)[C@H](Cc1ccc(O)cc1)NC(=O)[C@H](CCCN=C(N)N)NC(=O)[C@H](C)N)C(=O)N[C@@H](CC(N)=O)C(=O)N[C@@H](CC(C)C)C(=O)N[C@H](C(=O)N[C@H](C(=O)N[C@@H](CCCN=C(N)N)C(=O)N[C@@H](CCC(N)=O)C(=O)N[C@@H](CCCN=C(N)N)C(=O)N[C@@H](Cc1ccccc1)C(N)=O)[C@@H](C)O)[C@@H](C)CC (H-ARYYSALRHFINLITRQRF-NH2) | -6 | – | –
CC[C@H](C)[C@H](NC(=O)[C@H](Cc1ccccc1)NC(=O)[C@H](Cc1c[nH]cn1)NC(=O)[C@H](CCCN=C(N)N)NC(=O)[C@H](CC(C)C)NC(=O)[C@H](C)NC(=O)[C@H](CO)NC(=O)[C@H](Cc1ccccc1)NC(=O)[C@H](Cc1ccccc1)NC(=O)[C@H](CCCN=C(N)N)NC(=O)[C@H](C)N)C(=O)N[C@@H](CC(N)=O)C(=O)N[C@@H](CC(C)C)C(=O)N[C@H](C(=O)N[C@H](C(=O)N[C@@H](CCCN=C(N)N)C(=O)N[C@@H](CCC(N)=O)C(=O)N[C@@H](CCCN=C(N)N)C(=O)N[C@@H](Cc1ccccc1)C(N)=O)[C@@H](C)O)[C@@H](C)CC (H-ARFFSALRHFINLITRQRF-NH2) | 12.33 | – | –
CC[C@H](C)[C@H](NC(=O)[C@H](Cc1ccccc1)NC(=O)[C@H](Cc1c[nH]cn1)NC(=O)[C@H](CCCN=C(N)N)NC(=O)[C@H](CC(C)C)NC(=O)[C@H](C)NC(=O)[C@H](CO)NC(=O)[C@H](Cc1ccccc1)NC(=O)[C@H](Cc1ccc(O)cc1)NC(=O)[C@H](CCCN=C(N)N)NC(=O)[C@H](C)N)C(=O)N[C@@H](CC(N)=O)C(=O)N[C@@H](CC(C)C)C(=O)N[C@H](C(=O)N[C@H](C(=O)N[C@@H](CCCN=C(N)N)C(=O)N[C@@H](CCC(N)=O)C(=O)N[C@@H](CCCN=C(N)N)C(=O)N[C@@H](Cc1ccccc1)C(N)=O)[C@@H](C)O)[C@@H](C)CC (H-ARYFSALRHFINLITRQRF-NH2) | 7.66 | – | –
CC[C@H](C)[C@H](NC(=O)[C@H](Cc1ccc(O)cc1)NC(=O)[C@H](Cc1c[nH]cn1)NC(=O)[C@H](CCCN=C(N)N)NC(=O)[C@H](CC(C)C)NC(=O)[C@H](C)NC(=O)[C@H](CO)NC(=O)[C@H](Cc1ccc(O)cc1)NC(=O)[C@H](Cc1ccc(O)cc1)NC(=O)[C@H](CCCN=C(N)N)NC(=O)[C@H](C)NC(C)=O)C(=O)N[C@@H](CC(N)=O)C(=O)N[C@@H](CC(C)C)C(=O)N[C@H](C(=O)N[C@H](C(=O)N[C@@H](CCCN=C(N)N)C(=O)N[C@@H](CCC(N)=O)C(=O)N[C@@H](CCCN=C(N)N)C(=O)N[C@@H](Cc1ccc(O)cc1)C(N)=O)[C@@H](C)O)[C@@H](C)CC | 12 | 31.1 | 16
CC(C)C[C@H](NC(=O)[C@H](C)NC(=O)[C@H](CO)NC(=O)[C@H](Cc1ccc(O)cc1)NC(=O)[C@H](Cc1ccc(O)cc1)NC(=O)[C@H](CCCN=C(N)N)NC(=O)[C@H](C)N)C(=O)N[C@@H](CCCN=C(N)N)C(N)=O (H-ARYYSALR-NH2) | 4.67 | – | –
